Measurements as given in article PMC2886165 (Biochimica et biophysica acta, 2010).
Where “and” joins values, the source holds several entries; their conditions need not be identical. Equal entries are not always repeated. Where two headings read alike, the source gives them in different places.

Tests used:
[1] = test system: LXRs; details: cited from earlier work
[2] = biological target: T1, Gal4-RORα LBD (Homo sapiens, UniProt P35398); details: previous study; cited from earlier work
T1 sequence (P35398 272-510 limits assumed): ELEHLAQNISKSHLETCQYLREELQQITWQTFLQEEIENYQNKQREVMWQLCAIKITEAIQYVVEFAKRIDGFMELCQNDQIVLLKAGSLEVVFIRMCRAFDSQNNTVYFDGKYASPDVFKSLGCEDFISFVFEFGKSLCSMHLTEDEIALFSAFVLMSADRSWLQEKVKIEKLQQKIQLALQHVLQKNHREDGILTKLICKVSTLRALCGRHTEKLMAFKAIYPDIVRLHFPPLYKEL

[3] = biological target: T2, Gal4-RORγ LBD (Homo sapiens, UniProt P51449); details: previous study; cited from earlier work
T2 sequence (P51449 269-508 limits assumed): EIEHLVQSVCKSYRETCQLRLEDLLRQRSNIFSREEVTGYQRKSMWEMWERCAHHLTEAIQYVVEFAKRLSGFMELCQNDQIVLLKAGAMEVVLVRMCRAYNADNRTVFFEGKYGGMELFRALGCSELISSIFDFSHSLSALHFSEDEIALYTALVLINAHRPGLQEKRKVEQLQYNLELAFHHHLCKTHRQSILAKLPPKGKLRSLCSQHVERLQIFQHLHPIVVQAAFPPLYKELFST

[4] = biological target: T3, RORγ LBD (Homo sapiens, UniProt P51449); format: binding
T3 sequence (P51449 269-508 limits assumed): T2 sequence (P51449 269-508 limits assumed)

[5] = biological target: T1, Gal4-RORα LBD; experiment: Gal4-RORα LBD cotransfection luciferase assay in HEK293 cells; format: cell-based; details: for effect on constitutive activity: single dose of 10 μM
Procedure, shortened: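 Gal4-RORα LBD plasmid transfected into HEK293 cells with Lipofectamine 2000; cells plated 15 × 10^3/well 24 h earlier. […] Dual luciferase read after 24 h; four wells per point, ≥3 repeats. IC50 derived by non-linear regression; dose responses analysed by one-way ANOVA.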

[6] = biological target: T2, Gal4-RORγ LBD; experiment: Gal4-RORγ LBD cotransfection luciferase assay in HEK293 cells; format: cell-based; details: for effect on constitutive activity: single dose of 10 μM
[7] = biological target: T4, RORα LBD (Homo sapiens, UniProt P35398); format: binding; details: competition with 3 nM [3H]-25-hydroxycholesterol, Cheng-Prusoff
T4 sequence (P35398 272-510 limits assumed): T1 sequence (P35398 272-510 limits assumed)

[8] = biological target: T5, full-length RORα (Homo sapiens, UniProt P35398); format: cell-based; details: 10 μM, HEK293
T5 sequence (P35398 1-523): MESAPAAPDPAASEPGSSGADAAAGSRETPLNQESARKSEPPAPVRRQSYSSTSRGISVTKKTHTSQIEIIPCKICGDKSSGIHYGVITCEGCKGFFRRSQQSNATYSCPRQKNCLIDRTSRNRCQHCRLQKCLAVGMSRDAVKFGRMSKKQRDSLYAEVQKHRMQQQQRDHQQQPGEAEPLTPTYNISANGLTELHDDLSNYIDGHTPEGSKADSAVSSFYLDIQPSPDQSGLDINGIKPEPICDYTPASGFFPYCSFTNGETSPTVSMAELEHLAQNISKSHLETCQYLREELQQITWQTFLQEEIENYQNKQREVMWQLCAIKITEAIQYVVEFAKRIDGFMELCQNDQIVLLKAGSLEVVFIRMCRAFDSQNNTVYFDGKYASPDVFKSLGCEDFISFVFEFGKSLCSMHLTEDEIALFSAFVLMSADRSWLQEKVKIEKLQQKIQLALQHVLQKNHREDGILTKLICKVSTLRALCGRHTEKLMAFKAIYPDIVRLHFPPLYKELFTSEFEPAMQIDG
Procedure, shortened: (§1)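 HEK293 cells (DMEM, 10% FBS, 37 °C, 5% CO2) plated at 15 × 10^3 cells/well 24 h before transfection. Lipofectamine 2000 cotransfection of full-length receptor expression vector plus Bmal1 promoter-luciferase reporter. Vehicle or 10 μM test compound added 16 h post-transfection; dual luciferase read 24 h later. Mean ± S.E. of four wells, repeated at least three times; paired t test.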

[9] = biological target: T6, full-length RORγ (Homo sapiens, UniProt P51449); format: cell-based; details: 10 μM, HEK293
T6 sequence (P51449 1-518): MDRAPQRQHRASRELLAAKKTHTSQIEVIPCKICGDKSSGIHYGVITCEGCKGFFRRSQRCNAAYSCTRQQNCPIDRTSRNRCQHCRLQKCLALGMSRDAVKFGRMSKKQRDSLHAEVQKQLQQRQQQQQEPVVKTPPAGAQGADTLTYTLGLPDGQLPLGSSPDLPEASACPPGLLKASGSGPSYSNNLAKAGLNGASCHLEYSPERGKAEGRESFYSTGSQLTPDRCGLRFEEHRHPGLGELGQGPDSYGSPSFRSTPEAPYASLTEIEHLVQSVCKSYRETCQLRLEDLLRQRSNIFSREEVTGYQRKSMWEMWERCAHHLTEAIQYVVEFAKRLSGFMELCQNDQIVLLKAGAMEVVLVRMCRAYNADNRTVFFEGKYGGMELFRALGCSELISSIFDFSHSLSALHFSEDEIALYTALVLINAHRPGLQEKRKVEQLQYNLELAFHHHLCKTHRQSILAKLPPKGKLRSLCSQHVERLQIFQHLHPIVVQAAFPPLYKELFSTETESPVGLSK
Procedure, shortened: as §1

[10] = biological target: T7, RORα (Homo sapiens, UniProt P35398); experiment: RORα cotransfection assay, G6Pase promoter luciferase reporter; format: cell-based; details: 10 μM, HepG2 (Figure 3C legend)
T7 sequence (P35398 1-523): T5 sequence (P35398 1-523)

[11] = test system: RORα target genes (BMAL1, REV-ERBα); experiment: Quantitative PCR of RORα target genes in HepG2 cells; format: cell-based, human; details: 10 μM
Procedure, shortened: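 HepG2 cells treated with 10 μM test compound, with RORα-targeting siRNA or scrambled control siRNA. Total RNA extracted, reverse-transcribed and quantified by real-time PCR using human BMAL1 and REV-ERBα primers.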

[12] = biological target: T8, RORα / SRC-2 on BMAL1 promoter (Homo sapiens, UniProt P35398); format: cell-based; details: 10 μM, 24 hours, HepG2
T8 sequence (P35398 1-523): T5 sequence (P35398 1-523)
Procedure, shortened: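 HepG2 cells (MEM, 10% FBS, 37 °C, 5% CO2) infected with RORα adenovirus for 24 h, then given vehicle or 10 μM test compound for a further 24 h. First IP with anti-FLAG; re-IP with anti-SRC2, anti-RNA Pol II (positive control) or IgG (negative control). Bmal1 promoter amplified by PCR; band intensity averaged over three experiments.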

SMILES: CC(C)CCC[C@@H](C)[C@H]1CC[C@H]2[C@@H]3C(=O)C=C4C[C@@H](O)CC[C@]4(C)[C@H]3CC[C@]12C [7-ketocholesterol]
- affinity for the LXRs [1]: no affinity

SMILES: CC(C)CCC[C@@H](C)[C@H]1CC[C@H]2[C@@H]3[C@H](O)C=C4C[C@@H](O)CC[C@]4(C)[C@H]3CC[C@]12C [7α-OHC]
- affinity for the LXRs [1]: no affinity

SMILES: CC(C)CC[C@@H](O)[C@@H](C)[C@H]1CC[C@H]2[C@@H]3CC=C4C[C@@H](O)CC[C@]4(C)[C@H]3CC[C@]12C [22-OHC]
- effect on activity of RORα [2]: unable to affect the activity
- effect on activity of RORγ [3]: unable to affect the activity

SMILES: C[C@H](CC[C@@H]1OC1(C)C)[C@H]1CC[C@H]2[C@@H]3CC=C4C[C@@H](O)CC[C@]4(C)[C@H]3CC[C@]12C [24,25-epoC, 24(S),25 epoxycholesterol]
- Ki [4]: 20 nM
- effect on constitutive activity [5]: without having any significant effect
- IC50 [6]: 280 nM
- effect on constitutive activity ([6]; HEK293): suppresses the activity

SMILES: CC(C)[C@H](O)CC[C@@H](C)[C@H]1CC[C@H]2[C@@H]3CC=C4C[C@@H](O)CC[C@]4(C)[C@H]3CC[C@]12C [24R-OHC, 24R-hydroxycholesterol]
- Ki [4]: 102 nM
- effect on constitutive activity [5]: no effect
- IC50 [6]: 90 nM
- effect on constitutive activity ([6]; HEK293): significant decrease in the constitutive activity

SMILES: CC(C)[C@@H](O)CC[C@@H](C)[C@H]1CC[C@H]2[C@@H]3CC=C4C[C@@H](O)CC[C@]4(C)[C@H]3CC[C@]12C [24S-OHC, 24S-hydroxycholesterol]
- Ki [7]: 27 nM
- Ki ([4]; competition with 3 nM [3H]-25-hydroxycholesterol, Cheng-Prusoff): ~25 nM and 25 nM
- reduction of transcriptional activity ([5]; 10 μM): 30 to 40%
- Maximal suppression ([5]; dose-response): ~30%
- IC50 ([5]; read-out: IC50 (suppression of transcriptional activity), dose-response): 620 nM
- reduction of transcriptional activity ([6]; 10 μM, HEK293): 30 to 40%
- Maximal suppression ([6]; dose-response, HEK293): ~30%
- IC50 ([6]; read-out: IC50 (suppression of transcriptional activity), dose-response, HEK293): 1300 nM
- suppression of Bmal1 driven reporter gene expression [8]: 20-40%
- suppression of Bmal1 driven reporter gene expression [9]: 20-40%
- suppression of G6Pase promoter reporter expression [10]: approximately 30%
- decrease of BMAL1 mRNA expression [11]: 38%
- decrease of REV-ERBα mRNA expression [11]: 33%
- reduction of SRC-2 recruited versus DMSO control [12]: ~50%

SMILES: C[C@H](CCCC(C)(C)O)[C@H]1CC[C@H]2[C@@H]3CC=C4C[C@@H](O)CC[C@]4(C)[C@H]3CC[C@]12C [25-OHC, 25-hydroxycholesterol]
- effect on activity of RORα [2]: unable to affect the activity

SMILES: C[C@@H](CO)CCC[C@@H](C)[C@H]1CC[C@H]2[C@@H]3CC=C4C[C@@H](O)CC[C@]4(C)[C@H]3CC[C@]12C [27-OHC]
- effect on activity of RORα [2]: unable to affect the activity
- effect on activity of RORγ [3]: unable to affect the activity
